# Measured values from article PMC8742638 (Clinical and Translational Science, 2021).
# Read-outs that look alike come from different tables or passages of the source.
# Experiments:
# [1] = format: in vivo, human; conditions: for Tmax: healthy female subjects, median (range); for bioavailability: oral
# How it was run: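 Healthy female volunteers fasted about 10 h, then took a 100 mg oral tablet. A 13C-labeled microdose (15 µg/ml target, PEG-400 solution diluted in saline, filtered) was infused i.v. 4 h later. Plasma was sampled predose and 1–72 h post-oral, and 5–30 min post-i.v. Concentrations were measured by LC-MS/MS against a 0.0300–15.0 ng/ml calibration (1/x² weighting). Noncompartmental analysis used the actual i.v. dose, assayed from the unflushed infusion line.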
# [2] = cited from earlier work
# [3] = tested on: CYP3A4 enzyme; conditions: cited from earlier work
# [4] = Stability and adsorption of the venetoclax microdose solution; format: physicochemical; conditions: during formulation and process development
# [5] = 100 mg venetoclax oral tablet, fasting, N = 12, mean (%CV)
# [6] = female, human, plasma, po, 100 mg
# [7] = 100 µg 13C-venetoclax solution for IV infusion, N = 11, mean (%CV)
# [8] = 100 µg 13C-venetoclax solution for IV infusion, actual dose, N = 11, mean (%CV)
compound,measurement,setting,value
CC1(C)CCC(CN2CCN(c3ccc(C(=O)NS(=O)(=O)c4ccc(NCC5CCOCC5)c([N+](=O)[O-])c4)c(Oc4cnc5[nH]ccc5c4)c3)CC2)=C(c2ccc(Cl)cc2)C1 [venetoclax],AUCinf/dose,[1]; [5],19.3 (45%) (ng·h/ml)/mg
same,Cmax/dose,[1]; [5],1.49 (47%) (ng/ml)/mg
same,Tmax,"[1]; 100 mg venetoclax oral tablet, fasting, N = 12",4.2 (4.0–6.0) h
same,half-life,"[1]; female, human, plasma, iv, 100 µg, t 1/2, 100 µg 13C-venetoclax solution for IV infusion, N = 11, harmonic mean (pseudo %CV)",~14 h
same,bioavailability,"[1]; female, human, plasma, 100 mg",5.4%
same,AUC(0-inf),[1]; [6],1930 ng·h/mL
same,AUC(0-t),[1]; [6],1850 ng·h/mL
same,Cmax,[1]; [6],149 ng/mL
same,Tmax,"[1]; female, human, plasma, po, 100 mg, Tmax, 100 mg venetoclax oral tablet, fasting, N = 12",~4 h
same,half-life,"[1]; female, human, plasma, po, 100 mg, t 1/2, 100 mg venetoclax oral tablet, fasting, N = 12, harmonic mean (pseudo %CV)",~14 h
same,fraction metabolized by the liver in a single pass,[1]; from hepatic extraction ratio,6%
same,bioavailability,"[1]; human, plasma",18 to 28%
same,pharmacokinetic linearity,[2],linear between 150 and 800 mg dose
same,terminal half-life,[2],16 h
same,time to reach Cmax after dosing,[2],6 to 8 h
same,metabolism,[3],predominantly metabolized by the CYP3A4 enzyme
same,adsorptive losses on the infusion line,[4],1 to 2 µg/mL
[^13C7]‐venetoclax [^13C‐venetoclax],t 1/2,"[1]; 100 µg 13C-venetoclax solution for IV infusion, N = 11, harmonic mean (pseudo %CV)",14.4 (5.5) h
same,AUCinf,[1]; [7],0.036 (39%) µg·h/ml
same,AUCt,[1]; [7],0.034 (37%) µg·h/ml
same,Cmax,[1]; [7],0.019 (19%) µg/ml
same,AUCinf/dose,[1]; [8],324 (37%) (ng·h/ml)/mg
same,AUCt/dose,[1]; [8],310 (36%) (ng·h/ml)/mg
same,Cmax/dose,[1]; [8],176 (16%) (ng/ml)/mg
